Shown are actives, neighbours in structure and some others; about 3.7% of the full set was active somewhere.
Furin inh: inhibitors of human furin. P09958. purified furin, fluorogenic substrate cleavage. inhibition, % at 20 µM or 30 µM. 220,000 tested, 0.061% active; in the data active = inhibition above about 25%
Target sequence (P09958 108-714 limits assumed): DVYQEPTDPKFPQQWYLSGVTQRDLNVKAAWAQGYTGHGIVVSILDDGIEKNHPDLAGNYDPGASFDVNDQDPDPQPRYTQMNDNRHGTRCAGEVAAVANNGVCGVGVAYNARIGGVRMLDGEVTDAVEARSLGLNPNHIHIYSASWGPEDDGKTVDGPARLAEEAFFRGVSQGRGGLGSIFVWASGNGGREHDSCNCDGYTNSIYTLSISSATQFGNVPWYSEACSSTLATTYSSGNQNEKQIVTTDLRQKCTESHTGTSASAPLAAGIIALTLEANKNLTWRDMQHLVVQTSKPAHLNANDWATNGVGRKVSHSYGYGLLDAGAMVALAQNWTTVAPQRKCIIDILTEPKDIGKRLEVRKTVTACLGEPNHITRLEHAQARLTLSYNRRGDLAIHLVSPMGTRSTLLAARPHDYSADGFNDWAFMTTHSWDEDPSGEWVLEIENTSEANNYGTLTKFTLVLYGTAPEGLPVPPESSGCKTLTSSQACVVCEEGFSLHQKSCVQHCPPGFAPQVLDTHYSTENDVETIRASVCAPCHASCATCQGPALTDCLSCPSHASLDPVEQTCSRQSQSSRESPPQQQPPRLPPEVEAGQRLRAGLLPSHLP
NPY-Y2 PAM-ag: potentiates or activates human NPY-Y2 receptor; cells expressing NPY-Y2, potentiator/agonist read-out; activation, % at 3.6 µM; 220,000 tested, 0.45% active; in the data active = activation above about 27%;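 also: cells stimulated with NPY near EC25 plus isoproterenol at EC100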
NPY1 pot ag: human NPY-Y1 potentiation or agonism, primary screen; activation, % at 3.6 µM; NPY-Y1 expressing cells, potentiator/agonist activation; P25929; 220,000 tested, 0.37% active; in the data active = activation above about 33%, passing the limit was not always enough;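 also: cells stimulated with NPY at EC10 then isoproterenol at EC100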
NPY Y2 blocker: antagonists of human neuropeptide Y receptor Y2. P49146. NPY-Y2 expressing cells, antagonist mode. inhibition, % at 2.7 µM. 140,000 tested, 0.99% active. AID 793; in the data active = inhibition above about 17%
NPY-Y1 antag: antagonists of human neuropeptide Y receptor Y1; inhibition, % at 3.6 µM; HEK293-CNG Y1 cells, membrane potential fluorescence; NPY at EC95, then isoproterenol; 200,000 tested, 1% active;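 active = inhibition above the campaign mean inhibition of all tested compounds plus 3 SD, cut at about 20% in these data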
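Test system: HEK293 cells co-expressing NPY Y1 receptor and cyclic-nucleotide gated channel; Also added: NPY (25 nM), isoproterenol (1 µM), Ro 20-1724 (25 µM); Compound dosing: one concentration, 3.6 µM, in 0.4% DMSO; Timing: dye 3 h, compound 60 min room temperature, stimulation 45 min; Technique: Membrane-potential fluorescent dye readout.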
Cl transport mod: modulators of human KCC2 chloride dependent transport; Q9H2X9; KCC2 cells, thallium flux FluoZin-2 fluorescence; B-score of Tl+ flux slope (higher = more flux/activation; lower = inhibition) at 10 µM; 190,000 tested, 2.2% active; AID 1456;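 active = thallium flux slope and its plate-corrected score both differing from the plate sample mean at a set confidence after two filtering rounds, in either direction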;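 also: slope of fluorescence scaled to starting intensity during 10 to 20 s after thallium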
Hits are given with their value.

Screening CN(C)CCN1C(=O)c2oc3ccc(F)cc3c(=O)c2C1c1ccncc1 (configuration not stated) returned Furin inh inactive, NPY-Y2 PAM-ag inactive, NPY1 pot ag inactive, NPY Y2 blocker inactive, NPY-Y1 antag inactive and Cl transport mod inactive.
`CC1(C)C(N(O)C(=O)Nc2ccc(Cl)cc2)N(c2ccc(Cl)cc2)C(=O)N1CC(=O)NN` (configuration not stated) gave Furin inh inactive, NPY-Y2 PAM-ag 43.2, NPY1 pot ag 40.8, NPY Y2 blocker inactive and NPY-Y1 antag inactive.
CCn1c(=S)[nH]c2nc3c(cc2c1=O)CCCC3 was read as Furin inh inactive, NPY-Y2 PAM-ag inactive, NPY1 pot ag inactive, NPY Y2 blocker inactive, NPY-Y1 antag inactive and Cl transport mod 42.
For CSc1ccccc1NC(=O)c1ccccc1N(Cc1ccccc1)S(C)(=O)=O the results were Furin inh inactive, NPY-Y2 PAM-ag inactive, NPY1 pot ag inactive, NPY Y2 blocker inactive, NPY-Y1 antag inactive and Cl transport mod inactive.
`CCc1cc(C(=O)c2ccc(C)cc2)c(NC(=O)CCl)s1` gave Furin inh inactive, NPY-Y2 PAM-ag 35.3, NPY1 pot ag 42.5, NPY Y2 blocker inactive, NPY-Y1 antag inactive and Cl transport mod inactive.
`Cc1nn2cc(-c3ccc(Cl)cc3)cnc2c1Cl` gave Furin inh inactive, NPY-Y2 PAM-ag inactive, NPY1 pot ag inactive, NPY-Y1 antag inactive and Cl transport mod inactive.
Screening Cc1ccc(/C(=N/Nc2nc3ccccc3s2)C2=C(O)c3ccccc3C2=O)cc1 returned Furin inh inactive, NPY-Y2 PAM-ag inactive, NPY1 pot ag inactive, NPY-Y1 antag 20 and Cl transport mod inactive.
Screening O=C1C(Nc2ccccc2)=C(N2CCCCC2)C(=O)c2ccccc21 returned Furin inh inactive, NPY-Y2 PAM-ag inactive, NPY1 pot ag inactive, NPY Y2 blocker inactive, NPY-Y1 antag inactive and Cl transport mod inactive.
Cc1c(CN2CCC(CO)(Cc3cccc(C(F)(F)F)c3)CC2)c2ccccc2n1C was read as Furin inh inactive, NPY-Y2 PAM-ag inactive, NPY1 pot ag inactive and NPY-Y1 antag inactive.
Screening Cc1ccc(C(=O)NC(=S)NNC(=O)COc2ccccc2C)cc1 returned Furin inh inactive, NPY-Y2 PAM-ag inactive, NPY1 pot ag inactive, NPY-Y1 antag inactive and Cl transport mod 31.1.
Screening COc1ccccc1C(=O)NC(=S)N1CCCc2ccccc21 returned Furin inh inactive, NPY-Y2 PAM-ag inactive, NPY1 pot ag inactive, NPY Y2 blocker inactive and NPY-Y1 antag inactive.
`Cc1ccc(C)c(OCC(=O)Nc2nonc2NC(=O)COc2cc(C)ccc2C)c1` gave Furin inh inactive, NPY-Y2 PAM-ag inactive, NPY1 pot ag inactive, NPY Y2 blocker 20.7, NPY-Y1 antag 23.6 and Cl transport mod inactive.
CCN(Cc1ccccc1)C(c1ccccn1)c1nnnn1C(C)(C)CC (configuration not stated) was read as Furin inh inactive, NPY-Y2 PAM-ag inactive, NPY1 pot ag inactive, NPY Y2 blocker 25.9 and NPY-Y1 antag 22.8.
For COc1ccccc1N1CCN(C(C)C(=O)N2CC(C)OC(C)C2)CC1 (configuration not stated) the results were Furin inh inactive, NPY-Y2 PAM-ag inactive, NPY1 pot ag inactive, NPY-Y1 antag inactive and Cl transport mod inactive.
For Cc1ccc2c(Cl)cc(Cl)c(OCC(=O)NCCc3ccccn3)c2n1 the results were Furin inh inactive, NPY-Y2 PAM-ag inactive, NPY1 pot ag inactive, NPY-Y1 antag inactive and Cl transport mod inactive.
Screening CCOc1cc(/C=C(\C#N)C(=O)NCc2cccnc2)ccc1O returned Furin inh inactive, NPY-Y2 PAM-ag inactive, NPY1 pot ag inactive, NPY-Y1 antag inactive and Cl transport mod inactive.
CCN(CC1COc2ccccc2O1)C(=S)Nc1ccccc1 (configuration not stated) was read as Furin inh inactive, NPY-Y2 PAM-ag inactive, NPY1 pot ag 46, NPY Y2 blocker inactive and NPY-Y1 antag inactive.
Screening CCOc1ccc(-n2c(SCc3ccc(C#N)cc3)nnc2-c2cccnc2)cc1 returned Furin inh inactive, NPY-Y2 PAM-ag inactive, NPY1 pot ag inactive, NPY Y2 blocker 26, NPY-Y1 antag 45 and Cl transport mod inactive.
Screening O=C(CCc1ccccc1)NNC(=S)NC(=O)c1ccc(Cl)cc1 returned Furin inh inactive, NPY-Y2 PAM-ag inactive, NPY1 pot ag inactive, NPY Y2 blocker inactive, NPY-Y1 antag inactive and Cl transport mod 68.3.
Screening OC(COCC1COc2ccccc2O1)CN1CCN(c2ccccc2)CC1 (configuration not stated) returned Furin inh inactive, NPY-Y2 PAM-ag 34.1, NPY1 pot ag inactive, NPY Y2 blocker inactive, NPY-Y1 antag inactive and Cl transport mod inactive.
`Cc1[nH]c2ccccc2c1/C=N/Nc1ccccc1[N+](=O)[O-]` gave Furin inh inactive, NPY-Y2 PAM-ag 101.4, NPY1 pot ag 106.9, NPY-Y1 antag inactive and Cl transport mod inactive.
`CC(=O)n1cc(N(C(=O)CCl)c2ccc([N+](=O)[O-])cc2)c2ccccc21` gave Furin inh inactive, NPY-Y2 PAM-ag 54.1, NPY1 pot ag 69.4 and Cl transport mod inactive.
Screening Cc1cc(NC(=O)Cn2nc(C)c([N+](=O)[O-])c2C)no1 returned Furin inh inactive, NPY-Y2 PAM-ag inactive, NPY1 pot ag inactive, NPY-Y1 antag inactive and Cl transport mod inactive.
For S=c1[nH]nc(-c2ccncc2)n1/N=C/C=C/c1ccco1 the results were Furin inh inactive, NPY-Y2 PAM-ag inactive, NPY1 pot ag inactive, NPY-Y1 antag inactive and Cl transport mod inactive.
COc1ccccc1N1CCN(CC(=O)Nc2c(C)n(C)n(-c3ccccc3)c2=O)CC1 was read as Furin inh inactive, NPY-Y2 PAM-ag inactive, NPY1 pot ag inactive, NPY-Y1 antag inactive and Cl transport mod inactive.
`COCCNC(=O)C(OC(=O)CC1Sc2ccccc2NC1=O)c1ccccc1` (configuration not stated) gave Furin inh inactive, NPY-Y2 PAM-ag inactive, NPY1 pot ag inactive, NPY Y2 blocker inactive, NPY-Y1 antag inactive and Cl transport mod inactive.
For COc1ccccc1CN1CCNC(=O)C1CC(=O)NCc1cn(C)nc1C (configuration not stated) the results were Furin inh inactive, NPY-Y2 PAM-ag inactive, NPY1 pot ag inactive, NPY-Y1 antag inactive and Cl transport mod inactive.
Screening CN(C)c1cc(NC(=O)CN2CCCC2)c2ccccc2n1 returned Furin inh inactive, NPY-Y2 PAM-ag inactive and NPY1 pot ag inactive.
CC1(C)SC(=S)N(/N=C/c2ccc(O)cc2)C1N(O)C(=O)Nc1ccc([N+](=O)[O-])cc1 (configuration not stated) was read as Furin inh inactive, NPY-Y2 PAM-ag 33, NPY1 pot ag inactive, NPY Y2 blocker inactive, NPY-Y1 antag inactive and Cl transport mod inactive.

Assay outcomes deposited in PubChem by several laboratories.
